Measured values from different studies.
Lines come from different studies, so protocols differ.
MMP3: Stromelysin-1 (MMP3, Homo sapiens, UniProt P08254)
BDKRB1: B1 bradykinin receptor (BDKRB1, Homo sapiens, UniProt P46663)
CCKBR: Gastrin/cholecystokinin type B receptor (CCKBR, Homo sapiens, UniProt P32239)
FAAH: Fatty-acid amide hydrolase 1 (FAAH, Homo sapiens, UniProt O00519)
PTGS1: Prostaglandin G/H synthase 1 (PTGS1, Homo sapiens, UniProt P23219)
USP10: Ubiquitin carboxyl-terminal hydrolase 10 (USP10, Homo sapiens, UniProt Q14694)

SMILES | target | assay | conditions | inhibition [%]
COc1ccc(S(=O)(=O)N(CC(=O)NO)CC(C)C)cc1 | MMP3 | enzyme activity, inhibitor | 1 µM | 100
CC(C)N1CCC[C@H]1CNC(=O)c1cn(C2CCCC2)c(=O)c2c1c1ccccc1n2C | BDKRB1 | ligand displacement, radioligand | 10 µM | 12
Cn1cc(-c2cc(F)cc(N3CCn4c(cc5c4CCCC5)C3=O)c2CO)cc(Nc2ccc(N3CCN(C4COC4)CC3)cn2)c1=O | Mitogen-activated protein kinase kinase kinase 8 (MAP3K8, Homo sapiens, UniProt P41279) | enzyme activity, inhibitor | 0.1 µM | 17
C[C@H](C(=O)N[C@H]1COc2ccccc2[C@@H]1S(C)(=O)=O)c1ccc(F)cc1 | CCKBR | cell-free assay | 10 µM | 7
CCN(C(=O)Oc1nsnc1N1CCCCC1)c1ccccc1 | FAAH | enzyme activity, inhibitor | 10 µM, cell membranes | 24
C#Cc1n[nH]c2c(-c3cn([C@@H](C)c4ccccc4)c(=O)[nH]c3=O)cc(F)cc12 | Rho-associated protein kinase 1 (ROCK1, Homo sapiens, UniProt Q13464) | enzyme activity, inhibitor | 0.1 µM | 3.5
CCOC(=O)c1ccc(OC(=O)CCCCCNC(=N)N)cc1 | MMP3 | enzyme activity, inhibitor | 10 µM | 18
CN(C(=O)Oc1nsnc1N1CCCCC1)c1ccc(Cl)cc1 | FAAH | enzyme activity, inhibitor | 10 µM, cell membranes | 16
Cn1cc(-c2cccc(N3CCc4c(sc5c4CC(C)(C)C5)C3=O)c2CO)cc(Nc2ccncn2)c1=O | Aurora kinase A (AURKA, Homo sapiens, UniProt O14965) | enzyme activity, inhibitor | 1 µM | 3
O=C(Nc1cccnn1)N1CCN([C@@H]2CCOc3cc(C(F)(F)F)ccc32)CC1 | PTGS1 | enzyme activity, inhibitor | 20 µM | 1
CN(C)C(=O)COC(=O)Cc1ccc(OC(=O)c2ccc(NC(=N)N)cc2)cc1 | USP10 | enzyme activity, inhibitor | 10 µM | 2
Nc1ncnc2c1ncn2[C@@H]1O[C@H](C[C@@H](N)CC[C@H](N)C(=O)O)[C@@H](O)[C@H]1O | mRNA cap guanine-N(7) methyltransferase (RNMT, Homo sapiens, UniProt O43148) | enzyme activity, inhibitor | 50 µM | 98.2
COCc1c(-c2cc3cc(C)cc(OC)c3s2)c2c(N)ncnn2c1CN1CCNC(=O)C1 | BDKRB1 | ligand displacement, radioligand | 10 µM | 5
COc1ccc(S(=O)(=O)N2CCCCC2)cc1C | CCKBR | ligand displacement, radioligand | 10 µM | < 30
Cc1cccc(N(C)C(=O)Oc2nsnc2N2CCCCC2)c1 | FAAH | enzyme activity, inhibitor | 10 µM, cell membranes | 9
CC(C)C[C@H](NC(=O)[C@H](Cc1ccccc1)NC(=O)c1cnccn1)B(O)O | Complement C1r subcomponent (Homo sapiens, UniProt P00736) | enzyme activity, inhibitor | 33 µM | 44.5

SMILES | target | assay | conditions | inhibition [%]
c1ccc(C(NCCNC(c2ccccc2)c2ccccc2)c2ccccc2)cc1 | PTGS1 | enzyme activity, inhibitor | 10 µM | 66
CN(C(=O)Oc1nsnc1N1CCCCC1)c1cccc(F)c1 | FAAH | enzyme activity, inhibitor | 10 µM, cell membranes | 48
OC(c1ccc(F)cc1)C(F)(F)CCN1CCC(O)(c2ccc(Cl)cc2)CC1 (racemic) | Sigma intracellular receptor 2 (Tmem97, Rattus norvegicus, UniProt Q5U3Y7) | ligand displacement, radioligand | 10 µM | > 50
CN(C(=O)Oc1nsnc1N1CCCCC1)c1ccc(F)cc1 | FAAH | enzyme activity, inhibitor | 10 µM, cell membranes | 22
Cc1ncc(C)n2nc(/C=C/c3nc(N4CCCC4)cc(N4CCOCC4)n3)nc12 | PTGS1 | enzyme activity, inhibitor | 10 µM | 10
CN(C(=O)Oc1nsnc1N1CCCCC1)c1ccccc1[N+](=O)[O-] | FAAH | enzyme activity, inhibitor | 10 µM, cell membranes | 46
Clc1ccc2c(C3CCN(CCc4c[nH]c5ccccc45)CC3)c[nH]c2c1 | PTGS1 | enzyme activity, inhibitor | 10 µM | 31
N=C(N)c1ccc2cc(OC(=O)c3ccc(N=C(N)N)cc3)ccc2c1 | USP10 | enzyme activity, inhibitor | 10 µM | 0
CN(CCN1CCC(OC(=O)Nc2ccccc2-c2ccccc2)CC1)C(=O)c1ccc(CN2CCC(C(N)=O)CC2)cc1 | BDKRB1 | ligand displacement, radioligand | 1 µM | 0
CN(C(=O)Oc1nsnc1N1CCCCC1)C1CCCCC1 | FAAH | enzyme activity, inhibitor | 10 µM, cell membranes | 16
CCC(C)c1ccccc1OCC(=O)N1CCC(C(=O)Nc2ccc3c(c2)OCO3)CC1 (centres unmarked) | Trypanothione synthetase (Trypanosoma cruzi, UniProt Q9GT49) | enzyme activity, inhibitor, absorbance | 25 µM | 5.5
COCCN(CCOC)C(=O)[C@@]12C[C@@H]1[C@@H](n1cnc3c(NC(C4CC4)C4CC4)nc(Cl)nc31)[C@H](O)[C@@H]2O | 5-hydroxytryptamine receptor 2C (HTR2C, Homo sapiens, UniProt P28335) | ligand displacement, radioligand | 10 µM | 38
COc1cc(Nc2ncc(F)c(Nc3ccc4c(n3)NC(=O)C(C)(C)O4)n2)cc(OC)c1OC | Serine/threonine-protein kinase SIK3 (SIK3, Homo sapiens, UniProt Q9Y2K2) | binding, competition with immobilised ligand | 10 µM | 35
CCN(CC)CCCC[C@H](NC(=O)[C@H](CC(C)C)NC(=O)[C@H](C)NC(=O)[C@H](Cc1ccccc1)NC(=O)c1ccc(C(C)(C)C)cc1)C(=O)N[C@@H](CO)C(=O)OC | Melatonin receptor type 1A (MTNR1A, Homo sapiens, UniProt P48039) | ligand displacement, radioligand | 10 µM | 8
CN(C(=O)Oc1nsnc1N1CCCCC1)c1ccc(C#N)cc1 | FAAH | enzyme activity, inhibitor | 10 µM, cell membranes | 19
C#Cc1n[nH]c2c(-c3cn(C(C)c4ccccn4)c(=O)[nH]c3=O)cc(F)cc12 (centres unmarked) | Tyrosine-protein kinase receptor TYRO3 (TYRO3, Homo sapiens, UniProt Q06418) | enzyme activity, inhibitor | 1 µM | 79
